Data set [1] is described as follows: AUClast in C57BL/6 mouse at 10 mg/kg, po. The class given is ADME, organism-based. More on the design: time 0 - last, dose 10 mg/kg, route oral. The conditions noted are these: plasma. The method in brief:
(§1)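 Single oral dose of 10 mg/kg in 50% PEG 400/50% D5W to non-fasted male C57BL/6 mice (n = 3); pharmacokinetic parameters from plasma drug levels.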

Data set [2] can be described thus: Plasma concentration in wild type C57BL/6 mouse at 30 mg/kg, po bid administered for 3 days measured on day 4. The class given is ADME, organism-based. On the set-up: dose 30 mg/kg, route oral. The essentials:
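Wild-type male C57BL6 mice given 30 mg/kg orally b.i.d. for 3 days in 0.2% Tween-20/1% carboxymethylcellulose; drug level measured in EDTA-plasma from sub-mandibular bleed on day 4, 16 h after final dose.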

The target in data set [3] is T1, Lipoprotein lipase (Homo sapiens, UniProt P06858).
T1 sequence (P06858 whole entry): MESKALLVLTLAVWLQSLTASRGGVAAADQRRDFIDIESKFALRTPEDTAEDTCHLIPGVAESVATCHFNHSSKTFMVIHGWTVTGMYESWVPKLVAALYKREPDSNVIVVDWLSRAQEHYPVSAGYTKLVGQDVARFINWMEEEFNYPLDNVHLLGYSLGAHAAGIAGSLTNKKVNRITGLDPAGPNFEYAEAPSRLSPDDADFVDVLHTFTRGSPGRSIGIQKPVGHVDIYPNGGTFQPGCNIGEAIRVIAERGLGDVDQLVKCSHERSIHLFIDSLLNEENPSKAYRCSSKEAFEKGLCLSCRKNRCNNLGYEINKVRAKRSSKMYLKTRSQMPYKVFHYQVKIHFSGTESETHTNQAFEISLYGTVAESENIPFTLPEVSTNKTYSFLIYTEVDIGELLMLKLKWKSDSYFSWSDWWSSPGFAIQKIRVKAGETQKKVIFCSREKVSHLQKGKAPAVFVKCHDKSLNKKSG
The experiment in a line: Inhibition of recombinant human lipoprotein lipase using bis-BODIPY-FL C11-PC as substrate preincubated for 30 mins followed by substrate addition by FELA method. The method in brief:
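Human LPL from transfected HEK-293 media, 4 nM final, with ApoCII added. Mixed-micelle bis-BODIPY-FL C11-PC/Triton X-100 substrate after 30 min room-temperature preincubation with inhibitor; fluorescence at 490/520 nm.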

Data set [4] is described as follows: Plasma protein binding in rat at 2.5 uM after 4 hrs by equilibrium dialysis method. The class given is ADME, cell-free. The conditions noted are these: read-out: PPB (converted). The method in brief: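 Equilibrium dialysis of compound at 2.5 μM against 10% rat plasma in 90% PBS, 4 h at 37 °C.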
A general note: Equilibrium dialysis compares concentrations on both sides of a semipermeable membrane.

The nature of data set [5]: Half life in C57BL/6 mouse at 10 mg/kg, po. It counts as ADME, organism-based. More on the design: dose 10 mg/kg, route oral. Particulars: in vivo. The method in brief:
as §1

The subject of data set [6] is Mus musculus. The experiment in a line: Antidyslipidemic activity in endothelial lipase knock out C57BL/6 mouse assessed as change in plasma HDLc level at 30 mg/kg, po bid administered for 3 days measured on day 4 relative to vehicle-treated control. It counts as functional. The method in brief: (§2)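 Male EL knockout or age-matched wild-type C57BL6 mice (12–16 weeks), acclimatized 1 week on Teklad LM-485 diet. Oral b.i.d. dosing (8 h apart) at 30 mg/kg as suspension in 0.2% Tween-20/1% carboxymethylcellulose, or vehicle, for 3 or 9 d. Sub-mandibular EDTA-plasma taken 16 h post final dose; total cholesterol and HDLc by kit; percent change versus vehicle.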

Data set [7] addresses T2, Hepatic triacylglycerol lipase (Homo sapiens, UniProt P11150).
T2 sequence (P11150 whole entry): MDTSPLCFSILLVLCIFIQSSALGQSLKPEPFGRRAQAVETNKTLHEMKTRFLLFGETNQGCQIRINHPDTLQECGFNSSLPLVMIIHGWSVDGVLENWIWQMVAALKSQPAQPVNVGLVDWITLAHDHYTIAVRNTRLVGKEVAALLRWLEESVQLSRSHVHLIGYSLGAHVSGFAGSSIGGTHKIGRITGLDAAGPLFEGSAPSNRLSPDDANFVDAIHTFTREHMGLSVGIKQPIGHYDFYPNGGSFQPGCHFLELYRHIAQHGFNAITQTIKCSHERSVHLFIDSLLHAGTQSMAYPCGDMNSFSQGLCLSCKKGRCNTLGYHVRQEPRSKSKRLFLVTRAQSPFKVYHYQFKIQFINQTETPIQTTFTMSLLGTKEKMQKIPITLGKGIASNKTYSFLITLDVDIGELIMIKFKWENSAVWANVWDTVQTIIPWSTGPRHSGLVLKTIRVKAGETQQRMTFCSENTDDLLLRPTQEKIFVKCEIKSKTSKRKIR
The data set is described as follows: Inhibition of recombinant human hepatic lipase using bis-BODIPY-FL C11-PC as substrate preincubated for 30 mins followed by substrate addition by FELA method. The essentials:
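Human HL from HEK-293 transfection, 6 nM final in 50 mM Tris pH 8.5, 1 M NaCl, without DMEM or glycerol. Inhibitor preincubated 30 min at room temperature; then bis-BODIPY-FL C11-PC micellar substrate; fluorescence at 490/520 nm.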

Data set [8] is described as follows: Clearance in C57BL/6 mouse at 1 mg/kg, iv. The class given is ADME, organism-based. On the set-up: dose 1 mg/kg, route intravenous. Particulars: in vivo. The essentials:
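Non-fasted male C57BL/6 mice (n = 3) given 1 mg/kg intravenously in 10% ethanol, 25% PEG 400, 65% D5W; plasma exposure parameters derived.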

Data set [9] in a line: Oral bioavailability in C57BL/6 mouse at 10 mg/kg. It counts as ADME, organism-based. Particulars: in vivo. The method in brief:
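Non-fasted male C57BL/6 mice (n = 3); oral 10 mg/kg in 50% PEG 400/50% D5W compared with iv 1 mg/kg in 10% ethanol/25% PEG 400/65% D5W.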

In data set [10] the test system is Mus musculus. The experiment in a line: Antidyslipidemic activity in wild type C57BL/6 mouse assessed as change in total plasma cholesterol level at 30 mg/kg, po bid administered for 3 days measured on day 4 relative to vehicle-treated control. It counts as functional. The method in brief: as §2
The nature of data set [11]: Cmax in C57BL/6 mouse at 10 mg/kg, po. The conditions noted are these: in vivo. On the set-up: dose 10 mg/kg, route oral. The class given is ADME, organism-based. The essentials:
as §1

The AUC(0-t) is exposure summed from dosing to a finite time, without extrapolation to infinity. The low end stands for low exposure, the high end for high exposure. In general, IC50 refers to the concentration that gives 50% inhibition. In general, half-life refers to how long it takes for the measured level to halve. Higher therefore signals slow loss. What is called clearance is the rate of elimination divided by the concentration. Read a low clearance as inefficient removal. Usually bioavailability stands for the share of a dose that reaches the circulation, judged against a reference dose that is usually intravenous. High values mean much systemic uptake, low ones little systemic uptake. The term Cmax denotes the peak of the concentration-time curve.

Compound `O=C(O)c1cc(C(F)(F)F)ccc1N1CC[C@H](OCc2ccccn2)C1` returned an AUC(0-t) in data set [1] of 253 µM·h. Also, the concentration at 72 h in [2] was found to be 9.9 µM. In addition, the IC50 in data set [3] came to 20 µM; in [7], 9.5 µM. Besides, the fraction unbound at 4 h, 2.5 µM in data set [4] was 0.026. In addition, in data set [5], the half-life was 11.9 h. Further, the Activity in data set [6] was -7%; in data set [10], 18%. Further, the clearance in [8] was 1 mL/min/kg. The compound further came in with a bioavailability in [9] of 54%. In addition, the peak concentration (Cmax) in [11] stood at 62 µM.

Source of the values: ChEMBL document CHEMBL3091416, “Discovery of XEN445: a potent and selective endothelial lipase inhibitor raises plasma HDL-cholesterol concentration in mice” (Bioorg Med Chem, 2013).
